In ChEMBL document CHEMBL1629474, “Massive screening yields novel and selective Trypanosoma cruzi triosephosphate isomerase dimer-interface-irreversible inhibitors with anti-trypanosomal activity” (Eur J Med Chem, 2010):
Activity calls are given as the source filed them. How the calls were made is not given here.

Key:
[1] = Selectivity for Trypanosoma cruzi triosephosphate isomerase over human triosephosphate isomerase
Trypanosoma cruzi [2] = experiment: Antiparasitic activity against Trypanosoma cruzi T2 epimastigotes assessed as growth inhibition; format: functional; details: read-out: ID50 (the source's name)
Outline: (§1)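 Epimastigotes were cultured at 28 °C in BHI-tryptose plus 5% fetal calf serum and seeded at 2×10^6/mL with increasing compound concentrations (from DMSO stock; final DMSO ≤1%). Growth was followed as A590 against untreated controls. ID50 was the concentration halving absorbance relative to controls. Means of two experiments.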

Trypanosoma cruzi [3] = experiment: Antiparasitic activity against Trypanosoma cruzi T2 epimastigotes assessed as growth inhibition at 25 uM after 5 days; format: functional; details: for inhibition of growth at 25 µM: T2, 120 h, read-out: GI
Outline: (§2)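 Late-log epimastigotes were grown axenically at 28 °C in BHI-tryptose with 5% fetal calf serum and seeded at 2×10^6/mL in medium containing compound (DMSO stock; final DMSO ≤1%, 1% DMSO control). Growth was read as A590 at day 0 and day 5. Inhibition = {1 − [(Ap − A0p)/(Ac − A0c)]} × 100. Means of two experiments.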

[4] = target: Triosephosphate isomerase, glycosomal (Trypanosoma cruzi) (UniProt P52270); experiment: Inhibition of Trypanosoma cruzi triosephosphate isomerase at 100 uM after 2 hrs
Outline: (§3)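 Recombinant E. coli-expressed enzyme, dialyzed into 100 mM triethanolamine/10 mM EDTA pH 7.4, was incubated with compound (DMSO stock) in 100 mM triethanolamine, 10 mM EDTA, pH 7.4, 10% DMSO at 36 °C for 2 h. An aliquot was then assayed for activity (glyceraldehyde 3-phosphate to dihydroxyacetone phosphate, α-glycerol phosphate dehydrogenase-coupled) with 5 ng enzyme. Irreversible inhibition was scored as loss of activity; means of two experiments.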

[5] = target: Triosephosphate isomerase, glycosomal (Trypanosoma cruzi) (UniProt P52270); experiment: Inhibition of Trypanosoma cruzi triosephosphate isomerase at 400 uM after 2 hrs; outline: as §3
Trypanosoma cruzi [6] = experiment: Antiparasitic activity against Trypanosoma cruzi CLB epimastigotes assessed as growth inhibition at 25 uM after 5 days; format: functional; details: 120 h, read-out: GI; outline: as §2
Trypanosoma cruzi [7] = experiment: Antiparasitic activity against Trypanosoma cruzi CLB epimastigotes assessed as growth inhibition; format: functional; details: read-out: ID50 (the source's name); outline: as §1
[8] = target: Triosephosphate isomerase, glycosomal (Trypanosoma cruzi, UniProt P52270); experiment: Inhibition of Trypanosoma cruzi triosephosphate isomerase after 2 hrs; outline: as §3
[9] = target: Triosephosphate isomerase (Homo sapiens) (UniProt P60174); experiment: Inhibition of human triosephosphate isomerase at 100 uM after 2 hrs; outline: as §3
Trypanosoma cruzi [10] = experiment: Antiparasitic activity against Trypanosoma cruzi Y epimastigotes assessed as growth inhibition at 25 uM after 5 days; format: functional; details: 120 h, read-out: GI; outline: as §2
Trypanosoma cruzi [11] = experiment: Antiparasitic activity against Trypanosoma cruzi Y epimastigotes assessed as growth inhibition; format: functional; details: read-out: ID50 (the source's name); outline: as §1

Sequence of Triosephosphate isomerase (Homo sapiens) (P60174 whole entry): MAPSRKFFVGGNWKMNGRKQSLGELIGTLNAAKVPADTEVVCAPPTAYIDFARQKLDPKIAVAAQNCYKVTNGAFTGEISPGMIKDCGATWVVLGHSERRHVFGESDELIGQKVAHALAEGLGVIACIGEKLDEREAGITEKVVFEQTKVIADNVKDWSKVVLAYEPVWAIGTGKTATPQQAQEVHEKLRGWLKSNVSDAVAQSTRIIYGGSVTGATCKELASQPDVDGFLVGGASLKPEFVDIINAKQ
Sequence of Triosephosphate isomerase, glycosomal (Trypanosoma cruzi) (P52270 whole entry): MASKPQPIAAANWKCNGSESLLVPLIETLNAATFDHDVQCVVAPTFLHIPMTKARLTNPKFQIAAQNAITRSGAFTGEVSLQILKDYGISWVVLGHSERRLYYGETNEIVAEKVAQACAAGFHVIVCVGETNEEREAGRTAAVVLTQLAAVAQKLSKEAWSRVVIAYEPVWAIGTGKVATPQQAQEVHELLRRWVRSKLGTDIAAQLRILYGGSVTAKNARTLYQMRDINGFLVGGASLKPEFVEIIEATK
Sequence of Triosephosphate isomerase, glycosomal (P52270 whole entry): as above

| SMILES | Ratio [1] | IC50 (Trypanosoma cruzi [2]) | inhibition [4] | inhibition [5] | IC50 (Trypanosoma cruzi [7]) | IC50 [8] | inhibition [9] | IC50 (Trypanosoma cruzi [11]) | inhibition of growth at 25 µM (Trypanosoma cruzi [3]) | Activity (Trypanosoma cruzi [3]) | inhibition of growth at 25 µM (Trypanosoma cruzi [6]) | inhibition of growth at 25 µM (Trypanosoma cruzi [10]) |
| --- | --- | --- | --- | --- | --- | --- | --- | --- | --- | --- | --- | --- |
| O/N=C1C=CC(/C=C/c2ccccc2)=CC/1=N/O | > 4 | – | 8% | 77% | 4.7 µM | – | – | – | – | Active | 100% | – |
| Cc1ccc(-c2nsc(S(=O)(=O)c3ccc(C)cc3)n2)cc1 | > 4 | 5 µM | 57% | 78% | – | – | – | – | 100% | – | – | – |
| O=C(Cn1ccnc1[N+](=O)[O-])NCc1ccccc1 [BENZNIDAZOLE] | > 4 | 7.4 µM | – | 18% | – | – | – | – | – | Active | – | – |
| c1ccc(-c2nsc(-c3ccccc3)n2)cc1 | > 4 | 25 µM | 45% | 74% | – | – | – | – | 50% | – | – | – |
| Cc1c(/C=N/NC(N)=S)no[n+]1[O-] | > 4 | > 25 µM | 56% | 87% | – | – | – | – | 24.7% | – | – | – |
| NC1=NS(=O)(=O)N=C(N)C1=Cc1ccc([N+](=O)[O-])o1 | > 4 | 50 µM | 99% | 100% | – | 20 µM | – | – | 22.2% | – | – | – |
| [O-][n+]1onc(-c2ccccc2)c1CNc1cccc2ccccc12 | > 4 | > 25 µM | 45% | 72% | – | – | – | – | 24.7% | – | – | – |
| C/C(=C\c1ccc2c(c1)OCO2)[N+](=O)[O-] | > 4 | 5.1 µM | 55% | 74% | – | – | – | – | 100% | – | – | – |
| O/N=C1/C=CC(C=Cc2ccc(Cl)cc2)=C/C1=N/O | > 4 | – | 25% | 73% | 5 µM | – | – | – | – | Active | 100% | – |
| Cc1c(CNc2ccc3ccccc3c2)no[n+]1[O-] | > 4 | – | 0% | 92% | – | – | – | – | – | Active | – | – |
| O=C(N/N=C/c1ccc([N+](=O)[O-])o1)Nc1ccc2ccccc2c1 | > 4 | – | 32% | 100% | – | – | – | – | – | Active | – | – |
| O=[N+]([O-])c1ccc(C=Cc2ccc3no[n+]([O-])c3c2)s1 | > 4 | – | 82% | 71% | – | – | – | – | – | Active | – | – |
| C/C(=C\c1cccs1)[N+](=O)[O-] | > 4 | > 25 µM | 53% | 95% | – | – | – | – | 14.6% | – | – | – |
| O=C(N/N=C/c1ccc([N+](=O)[O-])o1)Nc1cccc2ccccc12 | > 4 | – | 20% | 82% | – | – | – | – | – | Active | – | – |

More lines, main results first:

| Ratio [1] | IC50 (Trypanosoma cruzi [2]) | inhibition [4] | inhibition [5] | IC50 (Trypanosoma cruzi [7]) | IC50 [8] | inhibition [9] | IC50 (Trypanosoma cruzi [11]) | SMILES | inhibition of growth at 25 µM (Trypanosoma cruzi [3]) | Activity (Trypanosoma cruzi [3]) | inhibition of growth at 25 µM (Trypanosoma cruzi [6]) | inhibition of growth at 25 µM (Trypanosoma cruzi [10]) |
| --- | --- | --- | --- | --- | --- | --- | --- | --- | --- | --- | --- | --- |
| > 4 | > 25 µM | 52% | 83% | – | – | – | – | O=c1cc(-c2ccccc2)oc2ccccc12 [FLAVONE] | 19.1% | – | – | – |
| > 4 | > 25 µM | 69% | 87% | – | – | – | – | CCOC(=O)c1nc(-c2ccccc2)ns1 | 25% | – | – | – |
| > 4 | 2.9 µM | 73% | 84% | 2 µM | 26 µM | 0% | 5.5 µM | [O-][n+]1c2ccc(O)cc2[n+]([O-])c2cc(Cl)c(Cl)cc21 | 100% | – | 100% | 100% |
| > 4 | 25 µM | 49% | 85% | – | – | – | – | CC1=CC(=N/O)/C(=N\O)C=C1 | 50% | – | – | – |
| > 4 | 50 µM | 82% | 82% | – | 13 µM | 0% | – | O=C1C(=Cc2ccc([N+](=O)[O-])o2)C(=O)N(Cc2ccccc2)S(=O)(=O)N1Cc1ccccc1 | 20.8% | – | – | – |
| > 4 | 22 µM | 81% | 96% | – | 10 µM | 0% | – | O=c1oc(-c2ccccc2)ns1 | 59% | – | – | – |
| – | > 25 µM | 98% | 95% | – | 3.5 µM | 59% | – | Cc1ccc(-c2nsc(=O)[nH]2)cc1 | 0% | – | – | – |
| > 4 | – | 58% | 85% | – | – | – | – | O=C1C(=Cc2ccc([N+](=O)[O-])cc2)C(=O)N(CCc2ccccc2)S(=O)(=O)N1CCc1ccccc1 | – | Active | – | – |
| > 4 | – | 26% | 98% | – | – | – | – | CCCCCCN1C(=O)C(=Cc2ccc([N+](=O)[O-])cc2)C(=O)N(CCCCCC)S1(=O)=O | – | Active | – | – |
| > 4 | – | 76% | 100% | – | – | – | – | COc1ccc(CCNC(=O)N/N=C/c2ccc([N+](=O)[O-])o2)cc1OC | – | Active | – | – |
| > 4 | – | 28% | 74% | – | – | – | – | O=C1C(=Cc2ccc([N+](=O)[O-])cc2)C(=O)N(Cc2ccccc2)S(=O)(=O)N1Cc1ccccc1 | – | Active | – | – |
